Data from ChEMBL document CHEMBL1177638, “Synthesis of pyrrolo[3,2-h]quinolinones with good photochemotherapeutic activity and no DNA damage” (Bioorg Med Chem, 2010).

Assays:
Format in all cases: functional, cell-based
K562 [1] = assay: Phototoxicity against human K562 cells irradiated with 3.75 J/cm'2 after 72 hrs by MTT assay; conditions: K562, light or radiation study
Procedure, shortened: (§1)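 Cells were seeded at 8 × 10³ and preincubated 18 h at 37 °C, 5% CO₂. Jurkat and K-562 grew in RPMI-1640, MCF-7 and NCTC-2544 in DMEM, and LoVo in Ham's F12, all with 10% FBS plus penicillin and streptomycin. Compounds in DMSO were diluted in HBSS, pH 7.2 (range 20–0.31; DMSO ≤1%) and applied 30 min at 37 °C. Wells were then UV-A irradiated (365 nm; 2.5 or 3.75 J/cm²), medium was replaced, and MTT was read after 72 h.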

MCF7 [2] = assay: Phototoxicity against human MCF7 cells irradiated with 2.5 J/cm'2 after 72 hrs by MTT assay; conditions: MCF7, light or radiation study; procedure, shortened: as §1
LoVo [3] = assay: Phototoxicity against human LoVo cells irradiated with 3.75 J/cm'2 after 72 hrs by MTT assay; conditions: light or radiation study; procedure, shortened: as §1
K562 [4] = assay: Phototoxicity against human K562 cells irradiated with 2.5 J/cm'2 after 72 hrs by MTT assay; conditions: K562, light or radiation study; procedure, shortened: as §1
[5] = Phototoxicity against human sNCTC-2544 cells irradiated with 3.75 J/cm'2 after 72 hrs by MTT assay; conditions: NCTC-2544, light or radiation study; procedure, shortened: as §1
[6] = Phototoxicity against human sNCTC-2544 cells irradiated with 2.5 J/cm'2 after 72 hrs by MTT assay; conditions: NCTC-2544, light or radiation study; procedure, shortened: as §1
MCF7 [7] = assay: Phototoxicity against human MCF7 cells irradiated with 3.75 J/cm'2 after 72 hrs by MTT assay; conditions: MCF7, light or radiation study; procedure, shortened: as §1
Jurkat [8] = assay: Phototoxicity against human Jurkat cells irradiated with 3.75 J/cm'2 after 72 hrs by MTT assay; conditions: light or radiation study; procedure, shortened: as §1
LoVo [9] = assay: Phototoxicity against human LoVo cells irradiated with 2.5 J/cm'2 after 72 hrs by MTT assay; conditions: light or radiation study; procedure, shortened: as §1
Jurkat [10] = assay: Phototoxicity against human Jurkat cells irradiated with 2.5 J/cm'2 after 72 hrs by MTT assay; conditions: light or radiation study; procedure, shortened: as §1

Structure (SMILES)	IC50 (K562 [1]) [µM]	IC50 (MCF7 [2]) [µM]	IC50 (LoVo [3]) [µM]	IC50 (K562 [4]) [µM]	IC50 [5] [µM]	IC50 [6] [µM]	IC50 (MCF7 [7]) [µM]	IC50 (Jurkat [8]) [µM]	IC50 (LoVo [9]) [µM]	IC50 (Jurkat [10]) [µM]
COc1ccc(Cn2ccc3c2-c2[nH]c(=O)c(S(=O)(=O)c4ccccc4)cc2CC3)cc1	2.5	4.2	2	3.1	2.7	4.3	1.8	1.2	2.8	1.6
O=c1[nH]c2c(cc1S(=O)(=O)c1ccccc1)CCc1ccn(S(=O)(=O)c3ccccc3)c1-2	> 20	> 20	> 20	> 20	> 20	> 20	> 20	> 20	> 20	> 20
CCOC(=O)c1cc2c([nH]1)-c1[nH]c(=O)c(S(=O)(=O)c3ccccc3)cc1CC2	5.3	6.1	4.6	6.1	7.2	9.3	4.3	2.5	5.5	3.5
O=c1[nH]c2c(cc1S(=O)(=O)c1ccccc1)CCc1ccn(-c3ccccc3)c1-2	> 20	> 20	> 20	> 20	> 20	> 20	> 20	> 20	> 20	> 20
Cc1ccc(Cn2ccc3c2-c2[nH]c(=O)c(S(=O)(=O)c4ccccc4)cc2CC3)cc1	2.4	3.8	2.3	2.7	2.6	3.3	2.4	1.2	2.7	1.6
Cn1ccc2c1-c1[nH]c(=O)c(S(=O)(=O)c3ccccc3)cc1CC2	> 20	> 20	> 20	> 20	> 20	> 20	> 20	> 20	> 20	> 20
O=c1[nH]c2c(cc1S(=O)(=O)c1ccccc1)CCc1ccn(Cc3ccccc3)c1-2	3.3	4	2.2	4.8	5.5	7.5	1.7	1.1	2.6	1.3
CCOC(=O)c1cc2c(n1Cc1ccc(C)cc1)-c1[nH]c(=O)c(S(=O)(=O)c3ccccc3)cc1CC2	1	1.7	1	1.3	2.2	2.7	1.4	1.2	1.6	1.5
O=c1[nH]c2c(cc1S(=O)(=O)c1ccccc1)CCc1cc[nH]c1-2	> 20	> 20	> 20	> 20	> 20	> 20	> 20	> 20	> 20	> 20
N#Cc1cc2c([nH]c1=O)-c1c(ccn1S(=O)(=O)c1ccccc1)CC2	> 20	> 20	> 20	> 20	> 20	> 20	> 20	> 20	> 20	> 20
